Screening data from PubChem.
Many of the other results were omitted from the sample, so hits are more common in it than they were.
Lmaj promast: Leishmania major promastigote growth inhibition, primary screen; Leishmania major promastigotes, resazurin fluorescence viability; inhibition, % at 10 µM; 9% of 200,000 active; in the data active means inhibition above about 50%;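 further: promastigotes grown with compound for 44 hours at 28 °C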
Dynein cargo inh: inhibitors of GR-EGFP nuclear translocation, primary screen, dynein cargo transport inhibitor project, imaging, high-content, 3617.4 mouse cells; test concentration mostly 20 µM; stimulated with dexamethasone, 1 µM; active compounds read low; z-score, hits read low; 0.47% of 220,000 active; AID 1381, 2008;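 active means plate z-score of nuclear minus cytoplasmic receptor signal below a set negative limit, without overly bright fluorescence or cell loss, cut at about -3.5 in these data, passing the limit was not always enough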;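 further: z-score of nuclear minus cytoplasmic ring GR-EGFP intensity difference per well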
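Buffer or medium: tet-free, stripped-serum medium; reagent: dexamethasone at 1.0 µM final, 30 min; incubation: 48 h induction, 1 h compound, 30 min dex at 37 °C; measured by: formaldehyde fixation, Hoechst nuclear stain, 10x automated fluorescence imaging; read-out: nuclear-to-cytoplasmic GR-EGFP distribution per well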
T cruzi repl: inhibitors of intracellular T. cruzi growth, primary screen, luminescence, NIH3T3 host cells; T. cruzi beta-gal in NIH3T3, 90 h; 1.4% of 300,000 active; inhibition, % (concentration not given with the values);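 active means mean inhibition across valid replicates above about 55%, limit read from the data; inconclusive means mean below that limit but half or more replicates reach it; inactive means mean below it, under half of replicates reach it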;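 further: signal also drops with host cell toxicity which is not excluded here; higher percent means less beta-gal luminescence so fewer parasites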
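Assay system: NIH/3T3 host cells with β-galactosidase reporter T. cruzi; input: 5,000 host fibroblasts per well; compound: single 50 nL compound addition per well in DMSO; timing: ≥90 h infection period, 3 h prior cell attachment; measured by: GalScreen β-gal luminescence, detergent lysis, 60 min; evaluation: percent inhibition of parasite-derived β-gal signal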
UPR CHOP act: activators of apoptotic CHOP UPR arm, primary screen, cell-based, CHO-CHOP luciferase reporter, luminescence, uHTS; UPR activation; percent of tunicamycin response over DMSO baseline; activation, % at 10 µM; 0.34% of 330,000 active;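 active means at 10 µM dose, activation of 40% or more, normalized to positive control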
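System: CHO-CHOP luciferase reporter cell line; amount: 500 cells/well; buffer or medium: F12 medium containing 10% fetal bovine serum; incubation: 6 h compound exposure at 37 °C after overnight seeding; measured by: luciferase luminescence after 10 min with Steady-Glo reagent; evaluation: % reporter activation, DMSO baseline versus tunicamycin full activation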
CHOP inhibitor: inhibitors of CHOP promoter induction, primary screen, cell-based, unfolded protein response, luciferase reporter; CHO-K1 CHOP-promoter luciferase, tunicamycin-induced, 15-18 h; inhibition, % at 10 µM; 3.8% of 220,000 active;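 active means compounds that reduced the stress-induced luciferase reporter signal by more than about 70% of percent inhibition, limit read from the data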
XBP1 UPR activ: activators of adaptive XBP1 UPR arm, primary screen, cell-based, CHO-XBP1 luciferase reporter, luminescence, uHTS | IRE1-XBP1 UPR activation; percent of tunicamycin response, DMSO as zero | activation, % at 20 µM | 0.33% of 330,000 active;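 active means versus positive control, 20 µM dose yields 30% or more activation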
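Material: CHO cell line with stable XBP1 luciferase reporter; schedule: 16-18 h cell attachment at 37 °C, then 6 h compound exposure; signal: glow luminescence from Steady-Glo reagent; medium: serum-containing F12 medium, 10% FBS; benchmarks: tunicamycin 10 µg/mL and vehicle-only wells; read-out: percent activation relative to tunicamycin reference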
Numbers stand for hits; . = inactive; ? = inconclusive; / = not tested or not shown.

SMILES | Lmaj promast | Dynein cargo inh | T cruzi repl | UPR CHOP act | CHOP inhibitor | XBP1 UPR activ
O=C(COc1ccccc1)NC(=S)Nc1cccc([N+](=O)[O-])c1 | . | . | . | . | . | .
c1ccc(SCc2cn(C[C@H]3CC[C@@H]([C@@H]4CC[C@H](Cn5cc(CSc6ccccc6)nn5)O4)O3)nn2)cc1 | / | / | . | . | / | .
COc1ccc(C(=O)Oc2cc(/C=N/NC(N)=S)ccc2OC)cc1 | . | . | . | . | . | .
COc1ccc(C(=O)NCC(=O)OCCOc2ccc(Cl)cc2)cc1OC | / | / | / | . | / | .
Fc1ccc(Cn2ccc(-c3cnc(-c4ccccc4)s3)n2)cc1 | . | . | . | . | 80 | .
COc1cc(/C=N/NC(=O)c2cccc(S(=O)(=O)N3CCCC3)c2)cc(OC)c1O | / | / | . | . | / | .
Cc1nnc(SCC(=O)Nc2cc(C(C)(C)C)nn2-c2ccccc2)s1 | . | . | . | . | . | .
CC(OC(=O)CN(C)S(=O)(=O)c1ccc(Cl)cc1)C(=O)Nc1cccc(Cl)c1 (configuration not stated) | . | . | . | . | 82.8 | .
Cc1cccc(NC(=O)c2nc[nH]c2C(=O)N[C@@H](Cc2ccccc2)C(=O)OC(C)(C)C)c1 | / | . | . | . | 73.7 | .
COc1ccc(S(=O)(=O)Nc2ccc(-n3cnnn3)cc2)cc1[N+](=O)[O-] | / | / | / | . | / | .
C#CCOCCOCCOCCNc1nc(N2CCN(C(=O)CCCCCCCCCCNC(=O)[C@H](CCCCN)n3cc(CCO)nn3)CC2)nc(N2CCN(C(=O)CCCCCCCCCCNC(=O)[C@H](CCCN=C(N)N)n3cc(C[C@@H](C)CC)nn3)CC2)n1 | / | / | / | . | / | .
COc1ccc(NC(=O)CN(c2ccc([N+](=O)[O-])cc2)S(=O)(=O)c2ccccc2)cc1 | . | . | . | . | . | .
CCOc1ccc(CCNC(=O)c2cn(C)c3ccc(S(=O)(=O)N4CCOCC4)cc3c2=O)cc1OCC | / | / | . | . | / | .
COc1ccc2cc(C(=O)C3CCCN(Cc4cccc(C)n4)C3)ccc2c1 (configuration not stated) | 86 | . | . | . | . | .
CCc1cccc(C)c1NC(=O)c1ccc(CN2CCc3ccccc3C2)cc1 | 65.7 | . | . | . | . | .
CCOc1cc(/C=N/Nc2cccc(C(=O)O)c2)ccc1OC(=O)c1ccccc1 | . | . | . | . | 92.1 | .
COc1ccccc1CN1CCN(Cc2nc(-c3cccs3)no2)CC1 | . | . | 61 | . | . | .
Cc1cc(C)cc(NC(=S)NCC2CCCO2)c1 (configuration not stated) | . | . | . | . | . | .
CC1CC(C)CN(CC(C)(C)NS(=O)(=O)c2ccccc2)C1 (configuration not stated) | 88.9 | . | . | . | . | .
Cc1cccc(CN2CCCC(C(=O)c3ccc4c5c(cccc35)CC4)C2)n1 (configuration not stated) | 53 | . | . | . | . | .
Cc1ccc2nc(C)cc(SCC(=O)N/N=C/c3ccco3)c2c1 | / | / | . | . | / | .
NC(=NCCc1ccccc1)NS(=O)(=O)c1cccs1 | . | . | . | . | . | .
N=C1Sc2ccccc2C2=NCCCN12 | / | / | / | / | . | /
CCN(CCNC(=O)c1ccc(C#N)cc1)c1cccc(C)c1 | / | / | . | . | / | .
CCOc1ccccc1NC(=O)NCc1ccccn1 | / | / | . | . | / | .
SMILES | Lmaj promast | Dynein cargo inh | T cruzi repl | UPR CHOP act | CHOP inhibitor | XBP1 UPR activ
CC1(c2ccc(OC(F)F)cc2)NC(=O)N(CC(=O)Nc2cccc(S(N)(=O)=O)c2)C1=O (configuration not stated) | / | . | . | . | . | .
S=C(NCc1cccnc1)Nc1cccc2ccccc12 | 92 | . | . | . | . | .
CC(NC(=O)OCc1ccccc1)C(=O)NCC(=O)NC(Cc1ccc(OC(C)(C)C)cc1)C(=O)OC(C)(C)C (configuration not stated) | 52.7 | . | . | . | . | .
O=S(=O)(NCCc1csc(-c2ccc(C(F)(F)F)cc2)n1)c1ccc2c(c1)OCCO2 | . | . | . | . | 81 | .
COc1ccccc1CNC(=S)Nc1ccc2nc(N3CCN(C)CC3)cc(C)c2c1 | 100.4 | . | 57.4 | . | . | .
CCC(C)(C)c1ccc(Oc2cccc(C(=O)O)c2)cc1 | / | . | . | . | . | .
COc1ccccc1OCCn1cc(/C=C(\C#N)C(=O)NCc2ccco2)c2ccccc21 | 53 | . | . | . | . | .
CCOC(=O)N1CCC(N2CCN(Cc3ccccc3)C(CCO)C2)CC1 (configuration not stated) | 50.1 | . | . | . | . | .
Cc1nc2nc(-c3ccc(F)cc3)cn2nc1C | / | / | . | . | / | .
CSC1=C(C#N)C(c2ccc(Cl)cc2)C2=C(CC(C)(C)CC2=O)N1 (configuration not stated) | / | / | . | . | / | .
C/C(Cc1ccccc1)=N\NC(=O)CNC(=O)c1ccccc1Br | 62 | . | . | . | . | .
CN1CCN(C2CCN(c3cccc(Cl)c3)CC2)CC1CCO (configuration not stated) | / | / | . | . | / | .
Cc1ccc(C)c(Cn2c(C(=O)OC(C)C)cc3c2ccn3C)c1 | 95 | . | . | . | 73 | .
O=C(NC1CCS(=O)(=O)C1)C1CCCN(S(=O)(=O)c2ccc(Cl)cc2)C1 (configuration not stated) | . | . | . | . | . | .
COc1ccccc1NS(=O)(=O)c1cccc(C(=O)N/N=C(\C)c2cccnc2)c1 | / | / | / | . | / | .
O=C(Nc1nnc(SCc2ccc(F)cc2)s1)c1ccc2c(c1)C(=O)N(c1ccccc1Cl)C2=O | . | . | . | . | . | .
Cc1cccc(Nc2cc(C)c3c(O)cccc3n2)c1C | 99 | . | . | . | . | .
Cc1cccc(Nc2nc(-c3cccs3)cs2)n1 | 57 | . | . | . | . | .
O=S(=O)(c1ccc(F)c(F)c1)N1CCN(S(=O)(=O)c2cccs2)CC1 | / | / | . | . | / | .
Cc1ccc2oc(C(=O)N(C)CCC(O)c3ccccc3)c(C)c2c1 (configuration not stated) | / | / | . | . | / | .
O=C1CC(c2ccccc2)CC(O)=C1C=Nc1ccccc1Cl (configuration not stated) | . | . | . | . | . | .
COc1ccc(OC)c(S(=O)(=O)NCC(c2ccc3c(c2)OCO3)N2CCOCC2)c1 (configuration not stated) | / | / | . | . | / | .
Cc1cnc(C(=O)OCC(=O)Nc2ccc(Br)c(C)c2)cn1 | / | / | / | . | / | .
Cc1noc(C)c1NC(=O)N(C)C[C@H]1Oc2ccc(NC(=O)Nc3ccc4c(c3)OCO4)cc2C(=O)N([C@H](C)CO)C[C@@H]1C | / | / | / | . | / | .
Cc1nn(-c2ccccc2)c(Cl)c1C(=O)N1CCN(c2ncnc3c2cnn3-c2ccccc2)CC1 | . | . | . | . | 92 | .
O=C(/C=C/c1ccccc1F)c1cccc([N+](=O)[O-])c1 | . | . | . | . | . | .
CN1CCN(CCCNC(=O)c2cc3c(-c4ccc(Cl)cc4)nn(C)c3s2)CC1 | 100.2 | . | . | . | . | .
Cc1cccc(NC(=O)CNC(=O)CN2CCN(C)CC2)c1C | / | / | / | . | / | .
